An excerpt weighted towards active compounds, which were near 1.7% of everything screened.
Apaf-1 inh: blocks human Apaf-1 apoptosome activity. O14727. reconstituted apoptosome caspase-3 activity, DEVD-Rh110 fluorescence. inhibition, % at 20 µM. actives 0.71% (n = 330,000). AID 489030; active = inhibition of at least 40% at 20 µM;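 also: plate controls were DMSO wells for no effect and DEVD-CHO caspase inhibitor wells for full effect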
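Material: reconstituted apoptosome with Apaf-1, cytochrome c, caspase-9, procaspase-3, dATP; medium: pH 7.5 Hepes buffer with CHAPS, BSA, DTT; also added: cytochrome c and DEVD-Rh110 substrate; timing: 30 min plus 50 min, RT; signal: Rh110 fluorescence intensity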
EBNA-1 inhibitor: blocks EBNA-1 binding to DNA; EBNA-1 DNA binding, fluorescence polarization; inhibition, % at 14.8 µM; actives 0.34% (n = 300,000); AID 1950; in the data active = inhibition above about 28%
PREPL inh: human PREPL enzyme inhibition. recombinant PREPL, fluorescence polarization activity-based probe. inhibition, % at 5.96 µM. actives 0.68% (n = 320,000); in the data active = inhibition above about 43%;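 also: 0% = enzyme with DMSO and 100% = wells lacking enzyme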
UBC13 inh: inhibitors of human UBC13 polyubiquitin chain formation; actives 0.47% (n = 330,000); AID 485273; inhibition, % at 20 µM; TR-FRET; P61088; in the data active = inhibition above about 45%, passing the limit was not always enough; inconclusive = no clear call, values can overlap the other calls
Target sequence (P61088 whole entry, looked up): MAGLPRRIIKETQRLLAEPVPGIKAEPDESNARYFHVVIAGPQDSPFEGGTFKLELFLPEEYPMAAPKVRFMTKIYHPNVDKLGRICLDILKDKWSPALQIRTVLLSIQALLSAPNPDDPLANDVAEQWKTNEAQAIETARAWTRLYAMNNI
ZTA DNA inh: blocks Epstein-Barr virus ZTA, an EBNA-1 counter-screen; P03206; ZTA-DNA binding, fluorescence polarization; inhibition, % at 11 µM; actives 0.15% (n = 320,000); in the data active = inhibition above about 33%
Casp3 counter: counter-screen for UBC13 inhibitors: human caspase-3 inhibition. actives 4% (n = 1,400). AID 488856. Recombinant caspase-3, Caspase-Glo 3/7 luminescence, 60 min. shares compounds with UBC13 inh. inhibition, % at 20 µM;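 active = mean inhibition across replicates above about 26%, limit read from the data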;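 also: plate controls were DMSO with caspase-3 for no effect and DMSO wells lacking enzyme for full effect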
Target sequence (P42574 whole entry, looked up): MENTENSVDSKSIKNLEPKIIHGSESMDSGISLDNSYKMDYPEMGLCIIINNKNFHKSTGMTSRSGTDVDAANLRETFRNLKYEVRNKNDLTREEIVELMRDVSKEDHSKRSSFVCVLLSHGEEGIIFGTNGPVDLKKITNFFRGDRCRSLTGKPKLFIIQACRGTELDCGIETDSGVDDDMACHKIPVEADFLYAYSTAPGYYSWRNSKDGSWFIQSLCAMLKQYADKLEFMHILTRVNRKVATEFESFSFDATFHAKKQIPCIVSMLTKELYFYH
UBC13 conf: confirmation of human UBC13 polyubiquitin inhibitors; shares compounds with UBC13 inh; UBC13 polyubiquitination, TR-FRET, biochemical; inhibition, % at 10 µM; actives 68% (n = 1,400); AID 488859; in the data active = inhibition above about 45%; inconclusive = no clear call, values can overlap the other calls
* marks the source's active call; other numbers are inactive results.

Results for O=C(CCCCCn1c(SCc2ccncc2)nc2ccccc2c1=O)NCc1ccco1 ?
Apaf-1 inh: 17; EBNA-1 inhibitor: 7; PREPL inh: 14; UBC13 inh: 69*; ZTA DNA inh: -19; Casp3 counter: -3; UBC13 conf: 47*

Results for FC(F)(F)c1cccc(NC(=S)NNC(=S)Nc2cccc(C(F)(F)F)c2)c1 ?
Apaf-1 inh: 2; EBNA-1 inhibitor: 6; PREPL inh: 22; UBC13 inh: -21; ZTA DNA inh: 6

What do the screens show for `COc1cc(NC(=O)c2cccc([N+](=O)[O-])c2C)ccc1NC(=O)c1ccco1`?
Apaf-1 inh: 2; EBNA-1 inhibitor: -10; PREPL inh: 3; UBC13 inh: -11; ZTA DNA inh: 1

How did COc1cccc2sc(N(CCCN(C)C)C(=O)c3sc4ccccc4c3Cl)nc12 do in these assays?
Apaf-1 inh: -1; EBNA-1 inhibitor: 0; PREPL inh: -56; UBC13 inh: 45*; ZTA DNA inh: -8; Casp3 counter: 2; UBC13 conf: 69*

How did CN(CC(=O)Nc1ccccc1Br)C(=O)COc1ccc2ccccc2c1 do in these assays?
Apaf-1 inh: 4; PREPL inh: -8; UBC13 inh: 5; ZTA DNA inh: 21

Results for CC(=O)Nc1ccc2[nH]c(C)c(CC=C(Cl)Cl)c(=O)c2c1 ?
Apaf-1 inh: 9; EBNA-1 inhibitor: -24; PREPL inh: 11; UBC13 inh: 0; ZTA DNA inh: -24

Results for Cc1cc(C2N=C(N)Nc3nc4ccccc4n32)c(C)n1-c1ccccc1Cl (stereo not given) ?
Apaf-1 inh: 33; EBNA-1 inhibitor: 5; PREPL inh: -69; UBC13 inh: 46*; ZTA DNA inh: 2; Casp3 counter: -4; UBC13 conf: 55*

Results for CC(C)Cn1c(/C=C/c2ccco2)nc2ccccc21 ?
Apaf-1 inh: 18; EBNA-1 inhibitor: 11; PREPL inh: 4; UBC13 inh: -5; ZTA DNA inh: 1

Results for C#CCOCCOCCOCCNc1nc(N2CCOCC2)nc(N2CCN(C(=O)[C@H]([C@@H](C)CC)n3cc([C@@H](N)Cc4ccc(O)cc4)nn3)CC2)n1 ?
Apaf-1 inh: -5; EBNA-1 inhibitor: 10; PREPL inh: 5; UBC13 inh: 15; ZTA DNA inh: -1

Results for Cc1nnc(Cl)c2nn(-c3ccccc3)c(C)c12 ?
Apaf-1 inh: 9; EBNA-1 inhibitor: -10; PREPL inh: -9; UBC13 inh: -11; ZTA DNA inh: -3

What do the screens show for `COc1ccc2c(c1)CCc1sc(NC(=O)c3ccc(C)cc3)nc1-2`?
Apaf-1 inh: 4; EBNA-1 inhibitor: 13; PREPL inh: 17; UBC13 inh: 10; ZTA DNA inh: -2

How did CNC[C@@H](Cc1ccccc1)NC[C@@H](CC1CCCCC1)NCCCc1ccccc1 do in these assays?
Apaf-1 inh: 23; EBNA-1 inhibitor: 0; PREPL inh: 14; UBC13 inh: 93*; ZTA DNA inh: -2; Casp3 counter: -2; UBC13 conf: 76*

How did C[C@H]1COC(=O)[C@H](Cc2ccc(F)cc2)CC/C=C/C[C@@H](CC(=O)N[C@@H](CO)Cc2ccccc2)C(=O)N1 do in these assays?
Apaf-1 inh: 11; PREPL inh: 41; UBC13 inh: -1

Results for N#Cc1nc(-c2ccc(Cl)cc2)oc1NCc1ccco1 ?
Apaf-1 inh: 3; EBNA-1 inhibitor: 1; PREPL inh: 5; UBC13 inh: 11; ZTA DNA inh: 11

What do the screens show for `Cc1cccc(N2CCN(c3ccc4cc(S(=O)(=O)N5CCCCC5)ccc4n3)CC2)c1C`?
Apaf-1 inh: -9; EBNA-1 inhibitor: 11; PREPL inh: 0; UBC13 inh: 52*; ZTA DNA inh: 16; Casp3 counter: -1; UBC13 conf: inconclusive

How did CCC(C)(C)NC(=O)CN(C(=O)c1snc(C(N)=O)c1N)c1ccc2c(c1)OCCO2 do in these assays?
Apaf-1 inh: -5; EBNA-1 inhibitor: 6; PREPL inh: -8; UBC13 inh: 70*; ZTA DNA inh: -3; Casp3 counter: -6; UBC13 conf: 59*
